We go through 17 molecules from ChEMBL document CHEMBL2203022, “Design, synthesis and antimicrobial evaluation of novel 1-benzyl 2-butyl-4-chloroimidazole embodied 4-azafluorenones via molecular hybridization approach” (2012).

What all share (format): functional
One test has as its system Candida albicans. Briefly: Antifungal activity against Candida albicans MTCC 7253 at 10 ug per disk after 2 to 3 days by disc diffusion method. The conditions noted are these: read-out: DIZ. A digest of the protocol: (§1)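 Fungal inoculum: a loopful of each strain suspended in saline, spread evenly on yeast extract potato dextrose agar with a sterile glass spreader. Sterile 5 mm discs loaded with test compound in DMSO placed on the agar. Plates incubated 2–3 days at room temperature. Nystatin as reference standard. Zones of inhibition measured and compared with control and standard.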
For orientation: A growth-free zone around the sample is the usual read-out of agar diffusion tests.

Another test concerns Aspergillus flavus. Briefly: Antifungal activity against Aspergillus flavus MTCC 8188 at 10 ug per disk after 2 to 3 days by disc diffusion method. Conditions: for zone of inhibition at 10 µg/disc: read-out: DIZ. The gist of the method: as §1
For the next test, the system named is Klebsiella pneumoniae. Briefly: Antibacterial activity against Klebsiella pneumoniae MTCC 618 at 10 ug per disk after 24 hrs by disc diffusion method. Conditions: for zone of inhibition at 10 µg/disc: MTCC 618, 24 h, read-out: DIZ. A digest of the protocol: (§2)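 Standard 0.5 McFarland inoculum spread evenly over nutrient agar plates with a sterile L-shaped glass spreader. Plates incubated 24 h at 37 °C. Gentamicin as reference standard. Read-out: zone of inhibition in mm, measured in triplicate and compared with control and standard.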

The test system of the next test is Pseudomonas aeruginosa. Briefly: Antibacterial activity against Pseudomonas aeruginosa MTCC 2453 at 10 ug per disk after 24 hrs by disc diffusion method. The conditions noted are these: MTCC 2453, 24 h, read-out: DIZ. A digest of the protocol:
as §2

The next test concerns Escherichia coli. Briefly: Antibacterial activity against Escherichia coli MTCC 1573 at 10 ug per disk after 24 hrs by disc diffusion method. The conditions noted are these: MTCC 1573, 24 h, read-out: DIZ. A digest of the protocol: as §2
The test system of the next test is Staphylococcus aureus. Nature of the test: Antibacterial activity against Staphylococcus aureus MTCC 1430 at 10 ug per disk after 24 hrs by disc diffusion method. The conditions noted are these: MTCC 1430, 24 h, read-out: DIZ. A digest of the protocol:
as §2

Another test relates to Bacillus subtilis. Nature of the test: Antibacterial activity against Bacillus subtilis MTCC 121 at 10 ug per disk after 24 hrs by disc diffusion method. Conditions: for zone of inhibition at 10 µg/disc: MTCC 121, 24 h, read-out: DIZ. The gist of the method:
as §2

Take `CCCCc1nc(Cl)c(-c2cc(-c3ccc4sc5ccccc5c4c3)nc3c2C(=O)c2ccccc2-3)n1Cc1ccccc1`: the zone of inhibition at 10 µg/disc stood at 14 mm with Candida albicans; 10 mm with Aspergillus flavus; 11 mm with Klebsiella pneumoniae; 7 mm in the test on Pseudomonas aeruginosa; 8 mm in the test with Escherichia coli; 12 mm with Staphylococcus aureus. Also, the zone of inhibition at 10 µg/disc in the test on Bacillus subtilis is 9 mm.

On to `CCCCc1nc(Cl)c(-c2cc(-c3ccc4ccccc4c3)nc3c2C(=O)c2ccccc2-3)n1Cc1ccccc1`, for which the zone of inhibition at 10 µg/disc came to 10 mm in the test with Candida albicans; 6 mm in the test on Aspergillus flavus; 12 mm with Klebsiella pneumoniae; 13 mm with Pseudomonas aeruginosa; 8 mm in the test on Escherichia coli; 12 mm in the test with Staphylococcus aureus. In addition, in the test with Bacillus subtilis, the zone of inhibition at 10 µg/disc is 9 mm.

For the molecule `CCCCc1nc(Cl)c(-c2cc(-c3ccc4oc5ccccc5c4c3)nc3c2C(=O)c2ccccc2-3)n1Cc1ccccc1`, the zone of inhibition at 10 µg/disc was 10 mm with Candida albicans; 7 mm with Aspergillus flavus; 13 mm in the test on Klebsiella pneumoniae; 13 mm with Pseudomonas aeruginosa; 9 mm in the test on Escherichia coli; 11 mm in the test on Staphylococcus aureus. For the same molecule, the zone of inhibition at 10 µg/disc with Bacillus subtilis came to 9 mm.

`CCCCc1nc(Cl)c(-c2cc(-c3ccc([N+](=O)[O-])cc3)nc3c2C(=O)c2ccccc2-3)n1Cc1ccccc1`: the zone of inhibition at 10 µg/disc worked out at 11 mm in the test with Candida albicans; 6 mm in the test with Aspergillus flavus; 10 mm in the test on Klebsiella pneumoniae; 10 mm with Pseudomonas aeruginosa; 8 mm in the test on Escherichia coli; 10 mm with Staphylococcus aureus. In the test with Bacillus subtilis, the zone of inhibition at 10 µg/disc was found to be 10 mm.

For the molecule GENTAMICIN, the results for the inhibition zone (IZ) with Klebsiella pneumoniae and in the test with Bacillus subtilis were 19 mm and 14 mm, respectively.

Consider `CCCCc1nc(Cl)c(-c2cc(-c3ccc(C)cc3)nc3c2C(=O)c2ccccc2-3)n1Cc1ccccc1`, for which the zone of inhibition at 10 µg/disc is 10 mm in the test on Candida albicans; 7 mm with Aspergillus flavus; 11 mm in the test with Klebsiella pneumoniae; 8 mm in the test on Pseudomonas aeruginosa; 9 mm in the test with Escherichia coli; 10 mm with Staphylococcus aureus. For the same molecule, the zone of inhibition at 10 µg/disc in the test on Bacillus subtilis turned out to be 8 mm.

As for `CCCCc1nc(Cl)c(-c2cc(-c3ccco3)nc3c2C(=O)c2ccccc2-3)n1Cc1ccccc1`, the zone of inhibition at 10 µg/disc is 13 mm with Candida albicans; 10 mm in the test with Aspergillus flavus; 15 mm with Klebsiella pneumoniae; 14 mm with Pseudomonas aeruginosa; 8 mm in the test with Escherichia coli; 15 mm in the test on Staphylococcus aureus. The zone of inhibition at 10 µg/disc in the test on Bacillus subtilis worked out at 8 mm.

In the test on Aspergillus flavus, NYSTATIN came in with an inhibition zone (IZ) of 9 mm.

As to `CCCCc1nc(Cl)c(-c2cc(-c3cccs3)nc3c2C(=O)c2ccccc2-3)n1Cc1ccccc1`, the zone of inhibition at 10 µg/disc amounted to 10 mm in the test on Candida albicans; 5 mm in the test with Aspergillus flavus; 10 mm in the test with Klebsiella pneumoniae; 11 mm in the test on Pseudomonas aeruginosa; 9 mm with Escherichia coli; 10 mm in the test on Staphylococcus aureus. Also, the zone of inhibition at 10 µg/disc in the test on Bacillus subtilis was found to be 10 mm.

Take `CCCCc1nc(Cl)c(-c2cc(-c3cn(S(=O)(=O)c4ccc(C)cc4)c4ccccc34)nc3c2C(=O)c2ccccc2-3)n1Cc1ccccc1`: the zone of inhibition at 10 µg/disc in the test with Candida albicans turned out to be 13 mm; in the test on Aspergillus flavus, 11 mm; with Klebsiella pneumoniae it was 12 mm; in the test with Pseudomonas aeruginosa it was 7 mm; with Escherichia coli, 8 mm; with Staphylococcus aureus, 10 mm. Also, the zone of inhibition at 10 µg/disc with Bacillus subtilis turned out to be 7 mm.

As for `CCCCc1nc(Cl)c(-c2cc(-c3cc(OC)c(OC)c(OC)c3)nc3c2C(=O)c2ccccc2-3)n1Cc1ccccc1`, the zone of inhibition at 10 µg/disc is 10 mm in the test with Candida albicans; 6 mm in the test with Aspergillus flavus; 11 mm with Klebsiella pneumoniae; 7 mm in the test with Pseudomonas aeruginosa; 9 mm in the test with Escherichia coli; 12 mm with Staphylococcus aureus. Further, in the test with Bacillus subtilis, the zone of inhibition at 10 µg/disc was determined as 9 mm.

Take `CCCCc1nc(Cl)c(-c2cc(-c3ccc(Br)cc3)nc3c2C(=O)c2ccccc2-3)n1Cc1ccccc1`: the zone of inhibition at 10 µg/disc came to 10 mm in the test on Candida albicans; 7 mm in the test on Aspergillus flavus; 12 mm in the test on Klebsiella pneumoniae; 6 mm with Pseudomonas aeruginosa; 9 mm in the test on Escherichia coli; 12 mm in the test with Staphylococcus aureus. For the same molecule, in the test on Bacillus subtilis, the zone of inhibition at 10 µg/disc is 9 mm.

Turning to `CCCCc1nc(Cl)c(-c2cc(-c3ccc(OC)cc3)nc3c2C(=O)c2ccccc2-3)n1Cc1ccccc1`, the zone of inhibition at 10 µg/disc in the test on Candida albicans was 12 mm; with Aspergillus flavus, 6 mm; in the test with Klebsiella pneumoniae, 11 mm; in the test with Pseudomonas aeruginosa, 9 mm; in the test on Escherichia coli it was 8 mm; in the test on Staphylococcus aureus, 10 mm. Besides, the zone of inhibition at 10 µg/disc with Bacillus subtilis came to 9 mm.

Turning to `CCCCc1nc(Cl)c(-c2cc(-c3cccc4ccccc34)nc3c2C(=O)c2ccccc2-3)n1Cc1ccccc1`, the zone of inhibition at 10 µg/disc in the test with Candida albicans was 12 mm; with Aspergillus flavus, 5 mm; in the test with Klebsiella pneumoniae, 12 mm; in the test with Pseudomonas aeruginosa it was 6 mm; in the test on Escherichia coli it was 9 mm; in the test on Staphylococcus aureus, 12 mm. Also, the zone of inhibition at 10 µg/disc in the test on Bacillus subtilis came to 10 mm.

On to `CCCCc1nc(Cl)c(-c2cc(-c3ccc(Br)s3)nc3c2C(=O)c2ccccc2-3)n1Cc1ccccc1`, for which the zone of inhibition at 10 µg/disc with Candida albicans was determined as 9 mm; in the test with Aspergillus flavus, 7 mm; with Klebsiella pneumoniae, 12 mm; in the test on Pseudomonas aeruginosa it was 13 mm; in the test on Escherichia coli, 8 mm; in the test with Staphylococcus aureus, 12 mm. The zone of inhibition at 10 µg/disc in the test on Bacillus subtilis was 9 mm.

For the molecule `CCCCc1nc(Cl)c(-c2cc(-c3cccc(Br)n3)nc3c2C(=O)c2ccccc2-3)n1Cc1ccccc1`, the zone of inhibition at 10 µg/disc turned out to be 11 mm in the test with Candida albicans; 9 mm with Aspergillus flavus; 9 mm with Klebsiella pneumoniae; 12 mm in the test on Pseudomonas aeruginosa; 9 mm in the test on Escherichia coli; 12 mm with Staphylococcus aureus. In addition, the zone of inhibition at 10 µg/disc in the test on Bacillus subtilis is 8 mm.

With `CCCCc1nc(Cl)c(-c2cc(-c3ccccc3)nc3c2C(=O)c2ccccc2-3)n1Cc1ccccc1`, the zone of inhibition at 10 µg/disc turned out to be 10 mm in the test on Candida albicans; 8 mm in the test with Aspergillus flavus; 11 mm in the test with Klebsiella pneumoniae; 10 mm with Pseudomonas aeruginosa; 9 mm in the test on Escherichia coli; 12 mm with Staphylococcus aureus. Further, the zone of inhibition at 10 µg/disc in the test on Bacillus subtilis stood at 8 mm.
